This is a sample that favours compounds with a hit; in the whole collection about 1.5% have one here.
APJ agonist – agonists of human APJ apelin receptor. activation, % at 20 µM. CHO-K1 APJ PathHunter beta-arrestin, luminescence; 0% DMSO wells, 100% apelin. actives 0.11% (n = 330,000). P35414;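 active = activation more than six SD over the plate average, tested at 20 µM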;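 also: 0% = DMSO alone and 100% = apelin-13 at 10 nM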
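Material: CHO-K1 APJ beta-arrestin complementation cell line; Input: cell density 1000 per well; Incubation: compound stimulation 90 min at 25 °C, detection 60 min; Signal: luminescence from split beta-galactosidase complementation, Galacton Star/Emerald II substrate; Controls: DMSO-only wells as negative, 10 nM Apelin-13 as positive control.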
CCR6 antag – blocks CCL20-driven beta-arrestin recruitment at human CCR6 | CHO-K1 CCR6 PathHunter beta-arrestin, luminescence, CCL20-stimulated | inhibition, % at 20 µM | actives 0.49% (n = 340,000);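 active = compounds whose inhibition of the agonist-driven luminescence signal at 20 µM reaches about 50%, limit read from the data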;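 also: cells stimulated with CCL20 at 14 nM final; plate controls were DMSO with CCL20 for no effect and DMSO without agonist for full effect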
APJ antag – blocks the human apelin receptor APJ. CHO-K1 APJ beta-arrestin complementation, luminescence. inhibition, % at 20 µM. actives 0.32% (n = 330,000);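 active = inhibition above about 40% at 20 µM, limit read from the data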;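 also: cells challenged with 10 nM apelin-13 agonist together with compound; plate controls were apelin-13 plus DMSO wells for no effect and DMSO wells lacking apelin-13 for full effect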
EBI2 block – blocks human EBI2 receptor beta-arrestin signaling. P32249. EBI2 beta-arrestin recruitment, luminescence, 7a,25-OHC stimulated. inhibition, % at 5 µM. actives 0.81% (n = 360,000); in the data active = inhibition above about 38%;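 also: enzyme fragment complementation signal reports receptor beta-arrestin coupling in cells; 0% = agonist plus DMSO wells and 100% = wells without agonist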
CXCR6 block – CXCR6 (human) receptor inhibition | CHO-K1 PathHunter CXCR6 beta-arrestin, luminescence | inhibition, % at 20 µM | actives 0.36% (n = 360,000) | AID 602244; in the data active = inhibition above about 34%, passing the limit was not always enough;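 also: antagonist mode with CXCL16 agonist at 10 nM final; 0% = 10 nM CXCL16 with DMSO and 100% = unstimulated wells without agonist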
Target sequence (O00574 whole entry, looked up): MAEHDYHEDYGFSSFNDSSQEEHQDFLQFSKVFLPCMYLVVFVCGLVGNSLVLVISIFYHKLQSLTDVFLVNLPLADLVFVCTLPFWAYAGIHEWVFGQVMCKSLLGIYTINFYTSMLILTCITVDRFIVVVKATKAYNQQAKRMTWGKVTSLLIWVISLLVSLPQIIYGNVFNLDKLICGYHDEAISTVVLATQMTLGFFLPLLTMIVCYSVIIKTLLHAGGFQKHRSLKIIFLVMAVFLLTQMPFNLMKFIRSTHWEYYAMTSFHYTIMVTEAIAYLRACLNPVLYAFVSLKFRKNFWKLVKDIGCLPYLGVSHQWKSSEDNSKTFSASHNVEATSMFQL
APJ antag conf – APJ receptor antagonism confirmation | shares compounds with APJ antag | APJ beta-arrestin recruitment, luminescence, antagonist mode | actives 66% (n = 950) | inhibition, % at 20 µM; in the data active = inhibition above about 50%
Starred values were filed as active, the others as inactive; · = no result given.

SMILES	APJ agonist	CCR6 antag	APJ antag	EBI2 block	CXCR6 block	APJ antag conf
CCOC(=O)c1c(-c2cccc([N+](=O)[O-])c2)csc1NC(=O)C1CC1	3.6	10.3	-31.2	-0.7	-0.7	·
C1=C(CCNCC2CC2)CCCC1	0.3	-9.6	41.4*	0.0	2.2	31.7
COc1ccc(CCNC(=O)c2n[nH]c(=O)c3ccccc23)cc1	-1.7	11.0	41.0*	0.7	-4.0	38.6
COc1ccc(/C=C/C(=O)NC(=S)NNC(=O)c2c(-c3ccccc3)noc2C)cc1	-7.2	3.5	43.4*	17.3	32.0	91.6*
CC(C)c1ccc(NC(=O)CN2C(=O)COc3ccc(S(=O)(=O)N4CCOCC4)cc32)cc1	-4.5	-1.3	45.3*	-9.7	8.4	-13.1
O=C(NN1C(=O)/C(=C/c2cccs2)SC1=S)c1cccnc1	1.0	16.8	6.8	17.6	5.3	·
CCn1c(NC)cc(=O)n(C)c1=O	2.9	1.8	-4.8	-0.2	-4.4	·
Nc1[nH]n2c(=O)cc(-c3ccccc3)nc2c1N=Nc1ccc(S(N)(=O)=O)cc1	-7.0	51.4*	41.6*	12.4	22.4	64.7*
CCn1cc(S(=O)(=O)Nc2cccnc2)cn1	5.5	-3.4	44.5*	-4.8	-1.0	22.0
CCOc1c(C(N)=O)c(-c2ccccc2)c2c(=O)[nH]c3ccccc3n12	-7.7	16.5	60.4*	19.7	35.3	60.2*
Cc1ccc(S(=O)(=O)CC(=O)NCc2ccc(Cl)cc2)cc1	0.0	2.4	-5.8	0.8	1.7	·
CCOC(=O)C1=C(C)NC(c2cccs2)C(=O)N1 (stereo not drawn)	-1.7	-5.8	3.6	-5.6	-1.3	·
COc1ccc(S(=O)(=O)NNc2nc(C)cc(C)n2)cc1Br	-17.7	29.7	54.3*	7.2	20.7	52.4*
O=C1OCC(CO)(CO)N=C1NNc1cc(Cl)ccc1Cl	-11.4	33.5	69.8*	2.1	31.7	74.1*
Cc1cccn2c(=O)c(/C=C(\C#N)C(=O)NCc3ccccc3)c(N3CCC(C(N)=O)CC3)nc12	0.3	2.6	40.7*	-6.0	9.1	36.8
Cc1ccc(C(=O)COC(=O)CN2C(=O)C3C4C=CC(C4)C3C2=O)cc1[N+](=O)[O-] (stereo not drawn)	-10.8	37.9	38.2	1.5	24.7	·
O=C(NCC1CCCO1)c1sc(=S)n2c1[nH]c(=O)c1ccc(C(=O)N3CCCCC3)cc12 (stereo not drawn)	-8.7	15.5	18.9	10.6	9.6	·
CCn1c(-c2cc(-c3cc(OC)ccc3OC)nc3ccccc23)n[nH]c1=S	-4.4	-5.6	-14.5	7.3	0.6	·
Cc1ccc(OCC(=O)OCC(=O)c2cccc([N+](=O)[O-])c2)cc1C	-19.2	51.3*	56.8*	23.8	38.7	54.9*
CCOC(=O)c1cc(C#N)c(Oc2ccccc2)nc1-c1ccccc1	-3.7	17.0	7.5	16.8	7.0	·
Cc1c(Cl)cccc1Nc1nc(N)nc(CSc2ncccn2)n1	-1.1	-3.2	-11.9	-5.7	-11.5	·
Cc1ccc(C(=O)COC(=O)CN2C(=O)C3CC=CCC3C2=O)cc1[N+](=O)[O-] (stereo not drawn)	-22.4	27.7	44.9*	-0.6	3.0	79.1*
Cc1cccc(C)c1NC(=O)CN(C)C(=O)c1ccc(OCc2ccccc2)cc1	·	·	·	3.9	-0.2	·
O=C(CCC(=O)OCC(=O)c1cccc([N+](=O)[O-])c1)NC1CCCCC1	-15.3	58.2*	42.5*	4.6	23.7	99.4*
O=C(Nc1cccc(Cl)c1N1CCCCC1)c1ccc2c(c1)OCCO2	-4.4	9.7	11.0	14.6	-1.2	·
SMILES	APJ agonist	CCR6 antag	APJ antag	EBI2 block	CXCR6 block	APJ antag conf
Cc1ccc(N=C2C(=O)Nc3ccc(Br)cc32)cc1	-15.6	54.4*	68.5*	17.1	36.2	155.9*
O=C(CCC(=O)c1cccs1)OCC(=O)c1ccc(Cl)s1	-1.6	13.9	41.1*	1.9	10.4	-1.7
COC1(OC)N=C(N)C2(C#N)C(c3ccc(F)cc3)C12C#N (stereo not drawn)	-1.6	-9.8	-0.4	4.3	-2.0	·
O=S1(=O)Nc2c(ccc3cccnc23)-c2ccccc21	-11.0	60.7*	52.6*	36.9	42.3*	43.0
CCOCCCN1C(=O)CN(C2CCCCC2)C(=O)C1c1ccc(OC)c(OC)c1 (stereo not drawn)	-2.0	0.1	40.0	5.0	1.7	5.9
COc1ccc(CC(=O)OC(C)C(=O)NCc2ccc3c(c2)OCO3)cc1OC (stereo not drawn)	-1.5	2.1	40.9*	-1.8	-9.7	1.4
Cc1ccc2nc(C)cc(C(=O)OCC(=O)c3ccc(Cl)c([N+](=O)[O-])c3)c2c1	-22.0	102.0*	86.3*	20.8	59.0*	126.4*
CCC(=O)N1CCN(c2ccccc2NC(=O)COc2ccccc2Cl)CC1	-8.6	51.0*	52.1*	27.1	43.4*	61.5*
c1ccc(NNC2=NCCS2)cc1	-11.7	41.1	46.0*	38.7	33.9	43.2
CC(=O)Nc1ccc(S(=O)(=O)N(C)c2ccccc2)cc1	-4.9	14.6	5.0	-6.2	-5.3	·
Cc1cccc(C)c1NC(=S)N(CCc1ccncc1)C(C)C	-1.4	7.8	-18.2	9.8	-7.0	·
C=CCNC(=S)Nc1cc(S(=O)(=O)N2CCOCC2)ccc1-n1cncn1	-0.3	25.6	9.2	-1.5	12.9	·
CC(=NCCCn1ccnc1)c1c(O)n(Cc2ccccc2)c(=O)[nH]c1=O	-4.7	-10.9	-1.6	-7.8	3.3	·
Cc1nc(-n2[nH]c3c(c2=O)CCCC3)[nH]c(=O)c1Cc1ccccc1	-10.5	73.8*	50.0*	-7.9	40.7*	80.9*
O=C(NCCC1=CCCCC1)c1cc(S(=O)(=O)N2CCOCC2)c(Cl)cc1Cl	-6.8	6.9	8.9	15.8	-9.4	·
O=C(COc1ccccc1)NNc1nc2c(F)cc(F)cc2s1	-0.9	4.2	-14.6	2.7	-7.2	·
Cc1ccc(/C=C2/NC(=O)N(Cc3ccccc3)C2=O)o1	-8.9	13.0	61.3*	-1.6	8.0	37.2
Cc1ccc(NCCC(=O)c2ccc(Br)cc2)cc1	-4.5	2.3	1.9	2.8	2.5	·
Cc1cc([N+](=O)[O-])nn1CC(=O)NNC(=S)Nc1ccc([N+](=O)[O-])cc1	-7.4	39.9	47.0*	11.3	27.3	70.4*
